In ChEMBL document CHEMBL1151475, “Thiopurine drugs azathioprine and 6-mercaptopurine inhibit Mycobacterium paratuberculosis growth in vitro” (2008):

Tests used:
[1] = tested on: Mycobacterium avium subsp. paratuberculosis; assay: Antituberculosis activity against Mycobacterium paratuberculosis B213 isolated from bovine assessed as minimum drug level required for inhibition by MGIT 960 susceptibility test; assay type: functional
Procedure, shortened: (§1)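 10^5 to 10^6 CFU from single-cell suspensions inoculated in duplicate into MGIT ParaTB medium with supplement and egg yolk. Drugs were at final 0.5–64.0 μg/ml, with 128.0 μg/ml added for some strains. Tubes were incubated at 37°C in MGIT 960. Inhibition is the lowest concentration giving a time to detection longer than a drug-free 1:100 inoculum control. Killing is no positive signal through 56 days.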

[2] = tested on: Mycobacterium avium subsp. paratuberculosis; assay: Antituberculosis activity against Mycobacterium paratuberculosis B244 isolated from bovine assessed as minimum drug level required for inhibition by MGIT 960 susceptibility test; assay type: functional; procedure, shortened: as §1
[3] = tested on: Mycobacterium avium subsp. paratuberculosis; assay: Antituberculosis activity against Mycobacterium paratuberculosis UCF-7 isolated from Crohn's disease patient assessed as colony counts at 4 ug after 12 days by MGIT 960 susceptibility test; assay type: functional
[4] = tested on: Mycobacterium avium subsp. paratuberculosis; assay: Antituberculosis activity against Mycobacterium paratuberculosis JTC303 isolated from bovine assessed as minimum drug level required for inhibition by MGIT 960 susceptibility test; assay type: functional; procedure, shortened: as §1
Mycobacterium avium [5] = assay: Antituberculosis activity against Mycobacterium avium WSLH1544 isolated from water assessed as minimum drug level required for inhibition by MGIT 960 susceptibility test; assay type: functional; procedure, shortened: as §1
[6] = tested on: Mycobacterium avium subsp. paratuberculosis; assay: Antituberculosis activity against Mycobacterium paratuberculosis UCF-5 isolated from Crohn's disease patient assessed as minimum drug level required for inhibition by MGIT 960 susceptibility test; assay type: functional; procedure, shortened: as §1
Mycobacterium avium [7] = assay: Antituberculosis activity against Mycobacterium avium JTC48627 isolated from bison fecal sample assessed as minimum drug level required for killing within 15 days by MGIT 960 susceptibility test; assay type: functional, Feces
[8] = tested on: Mycobacterium avium subsp. paratuberculosis; assay: Antituberculosis activity against Mycobacterium paratuberculosis ATCC 19698 isolated from bovine assessed as lowest drug level producing inhibition at 10^6 CFU of inoculum by MGIT 960 susceptibility test; assay type: functional
Procedure, shortened: (§2)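 M. paratuberculosis ATCC 19698 at 10^6 CFU per MGIT ParaTB tube in duplicate, drugs at final 1.0–64.0 μg/ml, 37°C in MGIT 960. Inhibition is the lowest concentration whose time to detection exceeds the 1:100 diluted-inoculum solvent control. No detectable growth means the tube never signals positive through 56 days.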

Mycolicibacterium phlei [9] = assay: Antituberculosis activity against Mycobacterium phlei ATCC 11758 assessed as minimum drug level required for killing after 56 days by MGIT 960 susceptibility test; assay type: functional
Procedure, shortened: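 Duplicate MGIT ParaTB tubes with egg yolk and supplement received 10^5 to 10^6 CFU and thiopurine (in 0.05 M NaOH/10 mM PBS) at final 0.5 to 64.0 μg/ml, plus 128.0 μg/ml for some strains. Tubes were incubated at 37°C in the MGIT 960. The value is the minimum concentration whose tubes never signalled positive by 56 days.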

[10] = tested on: Mycobacterium avium subsp. paratuberculosis; assay: Antituberculosis activity against Mycobacterium paratuberculosis UCF-7 isolated from Crohn's disease patient assessed as minimum drug level required for inhibition by MGIT 960 susceptibility test; assay type: functional; procedure, shortened: as §1
Enterococcus faecalis [11] = assay: Antituberculosis activity against Enterococcus faecalis ATCC 29212 isolated from human urine assessed as minimum drug level required for killing after 56 days by MGIT 960 susceptibility test; assay type: functional
[12] = tested on: Mycobacterium avium subsp. paratuberculosis; assay: Antituberculosis activity against Mycobacterium paratuberculosis B236 isolated from bovine assessed as minimum drug level required for killing after 56 days by MGIT 960 susceptibility test; assay type: functional; procedure, shortened: as §1
Enterococcus faecalis [13] = assay: Antituberculosis activity against Enterococcus faecalis ATCC 29212 isolated from human urine assessed as minimum drug level required for inhibition by MGIT 960 susceptibility test; assay type: functional
Mycobacterium avium [14] = assay: Antituberculosis activity against Mycobacterium avium WSLH1544 isolated from water assessed as minimum drug level required for killing within 15 days by MGIT 960 susceptibility test; assay type: functional
[15] = tested on: Mycobacterium avium subsp. paratuberculosis; assay: Antituberculosis activity against Mycobacterium paratuberculosis B244 isolated from bovine assessed as minimum drug level required for killing after 56 days by MGIT 960 susceptibility test; assay type: functional; procedure, shortened: as §1
[16] = tested on: Mycobacterium avium subsp. paratuberculosis; assay: Antituberculosis activity against Mycobacterium paratuberculosis ATCC 19698 isolated from bovine assessed as minimum drug level resulting in no detectable growth at 10^6 CFU of inoculum after 56 days by MGIT 960 susceptibility test; assay type: functional; procedure, shortened: as §2
Mycolicibacterium phlei [17] = assay: Antituberculosis activity against Mycobacterium phlei ATCC 11758 assessed as minimum drug level required for inhibition by MGIT 960 susceptibility test; assay type: functional
Procedure, shortened: (§3)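 MGIT ParaTB tubes were supplemented with egg yolk and inoculated in duplicate with 10^5 to 10^6 CFU from single-cell suspensions. Thiopurines were dissolved in 0.05 M NaOH in 10 mM PBS and tested at final 0.5 to 64.0 μg/ml, with 128.0 μg/ml added for some strains. Tubes ran at 37°C in the MGIT 960. The value is the lowest concentration giving a time-to-detection longer than a drug-free 1:100 inoculum control.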

[18] = tested on: Mycobacterium avium subsp. paratuberculosis; assay: Antituberculosis activity against Mycobacterium paratuberculosis B238 isolated from bovine assessed as minimum drug level required for inhibition by MGIT 960 susceptibility test; assay type: functional; procedure, shortened: as §1
Mycobacterium avium [19] = assay: Antituberculosis activity against Mycobacterium avium 104 isolated from AIDS patient assessed as minimum drug level required for inhibition by MGIT 960 susceptibility test; assay type: functional; procedure, shortened: as §1
[20] = tested on: Mycobacterium avium subsp. paratuberculosis; assay: Antituberculosis activity against Mycobacterium paratuberculosis UCF-7 isolated from Crohn's disease patient assessed as minimum drug level required for killing after 56 days by MGIT 960 susceptibility test; assay type: functional; procedure, shortened: as §1
[21] = tested on: Mycobacterium avium subsp. paratuberculosis; assay: Antituberculosis activity against Mycobacterium paratuberculosis B238 isolated from bovine assessed as minimum drug level required for killing after 56 days by MGIT 960 susceptibility test; assay type: functional; procedure, shortened: as §1
Mycobacterium avium [22] = assay: Antituberculosis activity against Mycobacterium avium 104 isolated from AIDS patient assessed as minimum drug level required for killing within 15 days by MGIT 960 susceptibility test; assay type: functional
Mycobacterium avium [23] = assay: Antituberculosis activity against Mycobacterium avium EPA3 isolated from water assessed as minimum drug level required for killing within 15 days by MGIT 960 susceptibility test; assay type: functional
[24] = tested on: Mycobacterium avium subsp. paratuberculosis; assay: Antituberculosis activity against Mycobacterium paratuberculosis UCF-5 isolated from Crohn's disease patient assessed as minimum drug level required for killing after 56 days by MGIT 960 susceptibility test; assay type: functional; procedure, shortened: as §1
[25] = tested on: Mycolicibacterium smegmatis; assay: Antituberculosis activity against Mycobacterium smegmatis ATCC 14468 assessed as minimum drug level required for inhibition by MGIT 960 susceptibility test; assay type: functional; procedure, shortened: as §3
Mycobacterium avium [26] = assay: Antituberculosis activity against Mycobacterium avium ATCC 35712 isolated from chicken assessed as minimum drug level required for inhibition by MGIT 960 susceptibility test; assay type: functional; procedure, shortened: as §1
[27] = tested on: Mycobacterium avium subsp. paratuberculosis; assay: Antituberculosis activity against Mycobacterium paratuberculosis UCF-8 isolated from Crohn's disease patient assessed as minimum drug level required for inhibition by MGIT 960 susceptibility test; assay type: functional; procedure, shortened: as §1
Mycobacterium avium [28] = assay: Antituberculosis activity against Mycobacterium avium JTC981 isolated from bongo fecal sample assessed as minimum drug level required for inhibition by MGIT 960 susceptibility test; assay type: functional, Feces; procedure, shortened: as §1
[29] = tested on: Mycobacterium avium subsp. paratuberculosis; assay: Antituberculosis activity against Mycobacterium paratuberculosis B213 isolated from bovine assessed as minimum drug level required for killing after 56 days by MGIT 960 susceptibility test; assay type: functional; procedure, shortened: as §1
Mycobacterium avium [30] = assay: Antituberculosis activity against Mycobacterium avium JTC981 isolated from bongo fecal sample assessed as minimum drug level required for killing within 15 days by MGIT 960 susceptibility test; assay type: functional, Feces
Escherichia coli = assay: Antituberculosis activity against Escherichia coli ATCC 25922 clinical isolate assessed as minimum drug level required for killing after 56 days by MGIT 960 susceptibility test; assay type: functional

Sc1ncnc2nc[nH]c12 [MERCAPTOPURINE ANHYDROUS]
Activity [1]: 4 µg/mL | Activity [2]: 4 µg/mL | log10CFU/ml [3]: 3.19 | Activity [4]: 1 µg/mL | Activity (Mycobacterium avium [5]): 8 µg/mL | Activity [6]: 1 µg/mL | Activity (Mycobacterium avium [7]): >64 µg/mL | Activity [8]: 1 µg/mL | Activity (Mycolicibacterium phlei [9]): 16 µg/mL | Activity [10]: <1 µg/mL | Activity (Enterococcus faecalis [11]): >128 µg/mL | Activity [12]: >32 µg/mL | Activity (Enterococcus faecalis [13]): >128 µg/mL | Activity (Mycobacterium avium [14]): >64 µg/mL | Activity [15]: >32 µg/mL | Activity [16]: 32 µg/mL | Activity (Mycolicibacterium phlei [17]): 1 µg/mL | Activity [18]: 4 µg/mL | Activity (Mycobacterium avium [19]): >64 µg/mL | Activity [20]: 8 µg/mL | Activity [21]: >32 µg/mL | Activity (Mycobacterium avium [22]): >64 µg/mL | Activity (Mycobacterium avium [23]): >64 µg/mL | Activity [24]: >32 µg/mL | Activity [25]: >128 µg/mL | Activity (Mycobacterium avium [26]): >64 µg/mL | Activity [27]: <1 µg/mL | Activity (Mycobacterium avium [28]): >64 µg/mL | Activity [29]: >32 µg/mL | Activity (Mycobacterium avium [30]): >64 µg/mL | Activity (Escherichia coli): >128 µg/mL
